Inconclusive results are not listed.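 How the source made its calls, unless noted: active means cell viability at or below a set limit in both duplicate runs, the limit being the all-compound median minus 4 SD (cut at about 23% in these data, passing the limit was not always enough); inconclusive means no clear call, values can overlap the other calls; inactive means the rest.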
Experiments:
[1] = OD615 S. cerevisiae growth inhibition, permissive medium, pilot counter-assay, permissive growth control for S. cerevisiae lifespan shortening project (AID 705;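 active means growth inhibition above 25% in both replicates, a cutoff set 3 SD above the mean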); details: OD615, 24 h, at 10 µM, stronger effect = higher value
In short: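 System: Engineered DeaD yeast | Buffer or medium: SC raffinose/galactose permissive medium | Incubation: Cells pre-grown 4 h, then 24 h compound exposure, 30 °C humidified | Measured by: Absorbance (optical density) at 615 nm | Read-out: Reduction in yeast growth (OD615)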

[2] = Restrictive medium S. cerevisiae growth inhibition, OD615, pilot screen of yeast lifespan reduction project, restrictive growth control (AID 706;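 active means growth inhibition above a set limit, 3 SD over mean compound inhibition, in both replicates, cut at about 43% in these data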;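 further: modified DeaD lifespan yeast strain shifted to restrictive glucose medium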); details: OD615, 48 h, at 10 µM, stronger effect = higher value
In short: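 Material: modified S. cerevisiae; Medium: glucose-based CSMM-D restrictive medium; Compound dosing: one concentration, 10 µM final, 0.25% DMSO; Incubation: 48 h compound exposure at 30 °C; Measured by: OD615.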

[3] = viability gain of MRP-1-high H69AR cells under doxorubicin, pilot screen, MRP-1 activator project, CellTiter-Glo, duplicate (AID 807;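 active means viability increase at or above a cutoff of the median across tested compounds plus 3 SD, cut at about 8.5% in these data, passing the limit was not always enough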;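 further: compound pretreatment 18-22 h then 72 h combined with doxorubicin; 0% = doxorubicin alone and 100% = vehicle without doxorubicin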); details: H69AR viability with doxorubicin, CellTiter-Glo luminescence; at 10 µM; stronger effect = higher value
[4] = growth suppression of beta-catenin knockout HCT116, pilot screen, human colon tumor cells (AID 823); details: CellTiter-Glo, 60 h, at 10 µM, stronger effect = lower value;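 further: 0% = wells killed by 20 µM Hyamine and 100% = untreated DMSO cell wells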
[5] = growth suppression of PTEN-deleted HCT116, pilot screen, cell-based, HCT116 clonal line, CellTiter-Glo (AID 824;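 active means viability at or below 27.92% in each of two runs, the all-compound median minus 4 SD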;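 further: 0% = 20 µM Hyamine control and 100% = vehicle cell control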); details: 60 h, at 10 µM, stronger effect = lower value
[6] = inhibitors of the yeast RAM network, pilot screen, dse1pr::URA3 reporter, 5-FOA selection (AID 869;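 active means inhibition over a set limit, the all-compound mean plus 3 SD, in both replicate runs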;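 further: 0% = DMSO wells with no growth and 100% = 10 µM 1-NA-PP1 with full growth; RAM network block rescues cells from 5-FOA so hits raise OD615 growth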); details: S. cerevisiae dse1pr::URA3 5-FOA growth, OD615, 2 d; at 10 µM; stronger effect = higher value; strain carries analog-sensitive mutant Cbk1 kinase
[7] = RAM signaling pathway blockade in yeast – S. cerevisiae, Pdr1DBD-CYC8 efflux-inhibited sensitized strain, primary screen (AID 1298;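 active means RAM network inhibition above 8.4% in each of two replicates, 3 SD over the compound average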;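 further: 0% = DMSO untreated cells without growth and 100% = 10 µM 1-NA-PP1 full growth; higher means more yeast growth rescued from 5-FOA killing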); details: S. cerevisiae cbk1-as DSE1-URA3 strain, 5-FOA growth OD615, 2 d; at 50 µM; stronger effect = higher value

O=C(Nc1ccccc1F)C1CCCN(S(=O)(=O)c2cccc3cccnc23)C1 (configuration not stated)
inactive: growth inhibition [1] -3.46% | growth inhibition [2] -7.69% | viability increase [3] -1.63% | viability [4] 92.3% | viability [5] 88.8% | inhibition [6] 1.49% | RAM network inhibition [7] 2.96%

CCCNC(=O)C1CC(=O)N(c2ccc(OCC(=O)Nc3cccc(C)c3C)cc2)C1 (configuration not stated)
inactive: growth inhibition [1] -13.4% | growth inhibition [2] -14.8% | viability increase [3] -1.99% | viability [4] 106% | viability [5] 97.7% | inhibition [6] 2.35% | RAM network inhibition [7] 1.01%

COc1c(Cl)ccc(Cl)c1C(=O)OCC(=O)O
inactive: growth inhibition [1] -7.06% | growth inhibition [2] -27.7% | viability increase [3] -2.73% | viability [4] 86% | viability [5] 86.9% | inhibition [6] 1.39% | RAM network inhibition [7] 4.54%

Cc1ccc2c(c1)NCC(C(=O)NC1CCC(C)CC1)O2 (configuration not stated)
inactive: growth inhibition [1] -10.3% | growth inhibition [2] -4.18% | viability increase [3] 1.52% | viability [4] 98.4% | viability [5] 91.4% | inhibition [6] 1% | RAM network inhibition [7] 5.26%

CCCc1c(C(=O)OCC)[nH]c2c1C(=O)CCC2
inactive: growth inhibition [1] 1.82% | growth inhibition [2] 2.14% | viability increase [3] -2.07% | viability [4] 107% | viability [5] 95.3% | inhibition [6] 1.46% | RAM network inhibition [7] 2.61%

CCOc1ccc2nc(N3CCCC(C(=O)NCCCN4CCOCC4)C3)sc2c1 (configuration not stated)
inactive: growth inhibition [1] -10.1% | growth inhibition [2] -15.6% | viability increase [3] -2.55% | viability [4] 86.3% | viability [5] 92.8% | inhibition [6] 1.36% | RAM network inhibition [7] 0.52%

CCOC(=O)N1CCN(C(=O)CN(c2cc(C(F)(F)F)ccc2Cl)S(C)(=O)=O)CC1
inactive: growth inhibition [1] 0.24% | growth inhibition [2] 9.28% | viability increase [3] -1.79% | viability [4] 103% | viability [5] 99% | inhibition [6] -0.91% | RAM network inhibition [7] -0.25%

Cc1ccc(C)c(S(=O)(=O)NC(CC(C)C)C(=O)O)c1 (configuration not stated)
inactive: growth inhibition [1] -9.28% | growth inhibition [2] -29.3% | viability increase [3] -1.32% | viability [4] 105% | viability [5] 102% | inhibition [6] 1.69% | RAM network inhibition [7] 2.5%

Brc1ccc(-c2nnc(-c3ccco3)o2)cc1
inactive: growth inhibition [1] -19.6% | growth inhibition [2] -17.3% | viability increase [3] 0.83% | viability [4] 95.1% | viability [5] 93.9% | inhibition [6] 0.93% | RAM network inhibition [7] 7.37%

CC(NC(=O)c1ccco1)C(c1cccs1)N1CCOCC1 (configuration not stated)
inactive: growth inhibition [1] -6.95% | growth inhibition [2] 7.38% | viability increase [3] -2.37% | viability [4] 101% | viability [5] 99.5% | inhibition [6] 0.88% | RAM network inhibition [7] 1.38%

Cn1c(=O)c2c(nc(NCc3ccccc3)n2Cc2ccc(F)cc2)n(C)c1=O
inactive: growth inhibition [1] -2.42% | growth inhibition [2] -16.9% | viability increase [3] -5.47% | viability [4] 65.9% | viability [5] 54.1% | inhibition [6] 2.54% | RAM network inhibition [7] 3.33%

Cc1ccccc1NC(=O)CN1C(=O)COc2ccc(Cl)cc21
inactive: growth inhibition [1] -14.1% | growth inhibition [2] -18% | viability increase [3] 1.63% | viability [4] 95% | viability [5] 87.9% | inhibition [6] 0.995% | RAM network inhibition [7] 4.92%

COc1ccc(S(=O)(=O)Cc2ccc(C(=O)N3CCN(c4ncccn4)CC3)o2)cc1
inactive: growth inhibition [1] -2.81% | growth inhibition [2] 4.27% | viability increase [3] -2.72% | viability [4] 106% | viability [5] 103% | inhibition [6] 2.58% | RAM network inhibition [7] 2.27%

CCOC(=O)Cn1c(=O)oc2cc(S(=O)(=O)N3CCc4ccccc43)ccc21
inactive: growth inhibition [1] -6.21% | growth inhibition [2] 1.04% | viability increase [3] -1.01% | viability [4] 91.8% | viability [5] 93.8% | inhibition [6] -0.605% | RAM network inhibition [7] 2.93%

O=C(CSc1nnc2sc3ccccc3n12)NCc1ccc2c(c1)OCO2
inactive: growth inhibition [1] 1.77% | growth inhibition [2] 20.7% | viability increase [3] -1.52% | viability [4] 104% | viability [5] 101% | inhibition [6] 0.245% | RAM network inhibition [7] 4.54%

O=C(c1ccco1)N1CCN=C1SCc1cccc(Cl)c1
inactive: growth inhibition [1] -1.8% | growth inhibition [2] 14% | viability increase [3] 1.56% | viability [4] 87.3% | viability [5] 91.9% | inhibition [6] 0.89% | RAM network inhibition [7] 0.26%
